Laboratory results: the array DNA melting data of Ke et al. (doi:10.1101/2024.01.08.574731)

Legend:
[1] = folding enthalpy; higher = less favourable; fluorescence melt of hairpins on a sequencing array, two-state fit; settings: sodium 0.088 M
How it was run: (§1)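 Cy3 signals were normalised both to pre-quench Cy3 and to control constructs. They came from library hairpins carrying annealed Cy3 and quencher oligos on a sequenced MiSeq flow cell, imaged in 50 mM Na-HEPES pH 8.0, 25 mM NaCl, in 2.5 °C steps up to 60 °C. Bootstrapped two-state fits gave melting temperature and folding enthalpy, and four replicates were combined by inverse variance. Fitted temperatures were then raised by 9.35 °C to match UV melts.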

[2] = melting temperature; fluorescence melt of hairpins on a sequencing array, two-state fit, raised by 9.35 °C to match UV melts; settings: sodium 0.088 M
How it was run: as §1

| Sequence | folding enthalpy [1] | Tm [2] |
| --- | --- | --- |
| GTCCCCCGAAAGGGGAC (((.(((....)))))) | -19.9 kcal/mol | 67.2 °C |
| GTGACCGAAAGGTACCAC ((((((....)))..))) | -11.6 kcal/mol | 35.1 °C |
| GCGTGCGGAAACGTACGC ((((.((....)).)))) | -31.7 kcal/mol | 66.3 °C |
| GATCATCGTAATGATC ((((((....)))))) | -39.5 kcal/mol | 48.5 °C |
| GCACGCGGAAACACGCGC ((.((.(....).)).)) | -11.2 kcal/mol | 40.1 °C |
| GGGGACGAAAGTCGGCCC ((((((....)))..))) | -27.2 kcal/mol | 56.4 °C |
| GATCGGAAACGATC (((((....))))) | -28.7 kcal/mol | 55.1 °C |
| TACTCGAAAGAGTA (((((....))))) | -18.1 kcal/mol | 47.1 °C |
| GGGGTCGGAAACGGCCCC ((((.((....)).)))) | -31.7 kcal/mol | 67.9 °C |
| GTAGCGGGAAACCGTTGC (.(.(((....))).).) | -19.2 kcal/mol | 35.3 °C |
| GGCAACGAAAGTTTAGCC ((((((....)))..))) | -29.1 kcal/mol | 43.5 °C |
| GACGGAGGAAACTCCATC ((.((((....)))).)) | -16.8 kcal/mol | 33.6 °C |
| GATCAGGTTGCTGATC ((((((....)))))) | -46.3 kcal/mol | 51.2 °C |
| GCCCTCGGAAACAAGGGC (((((.(....).))))) | -35.8 kcal/mol | 49.6 °C |
| GACCACGAAAGTGTGGTC ((((((....)))..))) | -41 kcal/mol | 55.2 °C |
| GCCGGGCGAAAGCGAGGC (((..((....))..))) | -43.3 kcal/mol | 66.1 °C |
| GACCTAGCGAAAGCTGTC (((..(((....)))))) | -11.6 kcal/mol | 33 °C |
| GTGCCAGGAAACCGGCAC (((((.(....).))))) | -42.2 kcal/mol | 59.2 °C |
| GAAGAGGGAAACTTCTTC (((((.(....).))))) | -30.1 kcal/mol | 41 °C |
| GCACACGAAAGTGGTTGC ((((((....)))..))) | -15.5 kcal/mol | 45.9 °C |
| GACCATGGAAACATAGTC (((.(((....))).))) | -19.8 kcal/mol | 30.8 °C |
| GAGTGTGGAAACATACTC ((((.((....)).)))) | -31.9 kcal/mol | 45.9 °C |
| CGCGGAAAGCTCCGCG ((((((....)))))) | -28.3 kcal/mol | 68.7 °C |

| Sequence | folding enthalpy [1] | Tm [2] |
| --- | --- | --- |
| GGACAAGGAAACCTGTCC (((((.(....).))))) | -31.4 kcal/mol | 47.2 °C |
| GGGATCGAAAGATTTCCC ((((((....)))..))) | -19 kcal/mol | 32.3 °C |
| GATCGAGCTATCGATC ((((((....)))))) | -43.4 kcal/mol | 58.4 °C |
| GGCTATGGAAACATAGTC (.(((((....))))).) | -34.7 kcal/mol | 46.5 °C |
| GTAGTAGCGAAAGCTTAC (((..(((....)))))) | -11.3 kcal/mol | 30.5 °C |
| GGAAGCGGAAACGCCTCC (((.(((....))).))) | -20 kcal/mol | 45.6 °C |
| GGGGGCGAAAGCCGACCC ((((((....)))..))) | -15.1 kcal/mol | 54 °C |
| GAGTTCGGAAACGAGTTC ((..(((....)))..)) | -9.81 kcal/mol | 30.7 °C |
| GGTTAATCGAAAGATACC (((..(((....)))))) | -17.1 kcal/mol | 29.2 °C |
| GACCTTGGAAACAAGGCC (.(((((....))))).) | -17.2 kcal/mol | 45.2 °C |
| GCCTTGCGAAAGCAATGC ((.((((....)))).)) | -17.4 kcal/mol | 56.9 °C |
| GCGGCCGAAAGGCCCCGC ((((((....)))..))) | -10.3 kcal/mol | 48.1 °C |
| GTCTGCGAAAGCACCGAC ((((((....)))..))) | -12.7 kcal/mol | 32.3 °C |
| GTCCTCGAAAGAGTGAC ((((((....))).))) | -25.7 kcal/mol | 46.3 °C |
| GGGGAATCGAAAGATCCC (((..(((....)))))) | -22.5 kcal/mol | 49.1 °C |
| GCCAAACCGAAAGGTGGC (((..(((....)))))) | -32 kcal/mol | 55.4 °C |
| GTCATCGAAAGATGAGAC ((((((....)))..))) | -13.7 kcal/mol | 40.7 °C |
| GGATTCGGAAACGGATCC ((((.((....)).)))) | -39.2 kcal/mol | 53 °C |
| CGGACCGGAAACGGACCG (((.(((....))).))) | -41.5 kcal/mol | 58.6 °C |
| GACTGCGAAAGCACGGTC ((((((....)))..))) | -12.4 kcal/mol | 42.4 °C |
| GCAGTGCGAAAGCGCCGC ((.(.((....)).).)) | -17.9 kcal/mol | 52 °C |
| GCCCGGCGAAAGCCGGC (((.(((....)))))) | -6.9 kcal/mol | 65.7 °C |
| GAGTCGGGAAACCGGCTC (((.(((....))).))) | -33.3 kcal/mol | 61.1 °C |

| Sequence | folding enthalpy [1] | Tm [2] |
| --- | --- | --- |
| GATCTCTAATGAGATC ((((((....)))))) | -46.5 kcal/mol | 49.9 °C |
| GATCCCCGAAGGGATC ((((((....)))))) | -15.6 kcal/mol | 57.1 °C |
| GCACCTACGAAAGTATGC (((..(((....)))))) | -13.5 kcal/mol | 27.3 °C |
| GAATGTGGAAACACATCC (.(((((....))))).) | -14.1 kcal/mol | 36 °C |
| GAGGCCGAAAGGCATCTC ((((((....)))..))) | -17.1 kcal/mol | 68.4 °C |
| GTGCTGACGAAAGTCCAC (((..(((....)))))) | -11.9 kcal/mol | 40.8 °C |
| GCTGTCGAAAGACACAGC ((((((....)))..))) | -14.7 kcal/mol | 48.3 °C |
| GTTATTGGAAACGATAAC (((((.(....).))))) | -21.5 kcal/mol | 38.7 °C |
| GGGTCGCGAAAGCGCCC (((.(((....)))))) | -22.4 kcal/mol | 65.3 °C |
| GATCACAGTAGTGATC ((((((....)))))) | -40.1 kcal/mol | 59 °C |
| GTCTCCGAAAGGAGCGAC ((((((....)))..))) | -16.1 kcal/mol | 53.9 °C |
| GGCCAGGGAAACCCAGCC (((..((....))..))) | -30.5 kcal/mol | 42.1 °C |
| GATCGTAACAACGATC ((((((....)))))) | -35.4 kcal/mol | 55 °C |
| GCGGGCGAAAGCCGCCGC ((((((....)))..))) | -11.3 kcal/mol | 61.7 °C |
| GCCACGGCGAAAGCCGGC (((..(((....)))))) | -7.83 kcal/mol | 49.1 °C |
| GTCTGACGAAAGTCGGAC (((.(((....))).))) | -35.8 kcal/mol | 62.4 °C |
| GCTGGCGGAAACGTCGGC ((.(.((....)).).)) | -38.7 kcal/mol | 53.1 °C |
| GCGGTTGCGAAAGCACGC (((..(((....)))))) | -19.9 kcal/mol | 56.6 °C |
| GGGTGGGGAAACCTGCCC (((..((....))..))) | -25.5 kcal/mol | 49.7 °C |
| GGTAACGGAAACGTTATC (.(((((....))))).) | -24.5 kcal/mol | 46.4 °C |
| GTATTACGAAAGTATAC (((.(((....)))))) | -18.1 kcal/mol | 32.5 °C |
| GCGGTCCACCGC ((((....)))) | -26.2 kcal/mol | 68.5 °C |
| GGCTACGGAAACGTAGTC (.(((((....))))).) | -28.9 kcal/mol | 53.6 °C |

| Sequence | folding enthalpy [1] | Tm [2] |
| --- | --- | --- |
| GATCTGATACAGATC ((((((...)))))) | -39.4 kcal/mol | 48.7 °C |
| GCAGGGCGAAAGCTGTGC (((..((....))..))) | -21.7 kcal/mol | 52.2 °C |
| GCTCGGCGAAAGCTGGGC ((.(.((....)).).)) | -26.2 kcal/mol | 60.9 °C |
| GCACGCGGAAACGCACGC ((..(((....)))..)) | -18.1 kcal/mol | 47.2 °C |
| GCAGTCCGAAAGGATGC (((.(((....)))))) | -32.1 kcal/mol | 52.3 °C |
| GCCGTGCGAAAGCTAGGC (((..((....))..))) | -32 kcal/mol | 66.9 °C |
| GCATAGAAATATGC (((((....))))) | -21.9 kcal/mol | 43.3 °C |
| GCCTCTTCGAAAGAAGGC (((..(((....)))))) | -14.8 kcal/mol | 39.4 °C |
| GGTTGTGGAAACACGATC (.(.(((....))).).) | -21.9 kcal/mol | 34 °C |
| GATCATTGAATGATC ((((((...)))))) | -35.9 kcal/mol | 44.4 °C |
| GATCACATTTGTGATC ((((((....)))))) | -40.8 kcal/mol | 59.3 °C |
| GGGTTTCGAAAGAACCCC (((.(((....))).))) | -26.1 kcal/mol | 51.3 °C |
| GCCCTGCGAAAGCCAGGC (((..((....))..))) | -15.7 kcal/mol | 53 °C |
| GATCACAATCGTGATC ((((((....)))))) | -38.5 kcal/mol | 56.4 °C |
| GCATCCGAAAGGAGCTGC ((((((....)))..))) | -19.2 kcal/mol | 50.6 °C |
| GAATTGACGAAAGTCTTC (((..(((....)))))) | -11.6 kcal/mol | 29.6 °C |
| GATCTTTTTGAAGATC ((((((....)))))) | -34.5 kcal/mol | 46.1 °C |
| GATCAATCCCTTGATC ((((((....)))))) | -41.6 kcal/mol | 46.7 °C |
| GGAACACGAAAGTGCTCC (((.(((....))).))) | -40.7 kcal/mol | 50.2 °C |
| GATCGTACATACGATC ((((((....)))))) | -41.2 kcal/mol | 54.9 °C |
| GATCTGGCAGCAGATC ((((((....)))))) | -41.8 kcal/mol | 51.3 °C |
| GTCAGAGGAAACTTTGAC ((((.((....)).)))) | -32.4 kcal/mol | 37.8 °C |
| GGTTTCGAAAGAAGGACC ((((((....)))..))) | -15.5 kcal/mol | 29.1 °C |
